Assay results of several laboratories.
Lines come from different studies, so protocols differ.
Organism: Candida albicans
Read-out: microbial growth
Technique: broth dilution

| Compound | test system | conditions | MIC |
| --- | --- | --- | --- |
| Cc1ccc(N=Nc2c(N)nn3c(-c4ccco4)cc(-c4ccc(OCc5ccccc5)cc4)nc23)cc1 | ATCC10231 | – | 31.3 mg/L |
| C/C(=N\CCNCC/N=C(\C)c1c(O)c2ccccc2oc1=O)c1c(O)c2ccccc2oc1=O | – | 48 h | 7.81 mg/L |
| CC(=O)N1CCN(c2ccc(OCC3COC(Cn4ccnc4)(c4ccc(Cl)cc4Cl)O3)cc2)CC1 (stereo not shown) | 14936 | 48 h | 2 µM |
| O=C1/C(=C/c2ccc3ccccc3c2O)NC(=S)N1c1ccccc1 | ATCC10 ATCC10231 | – | 20 mg/L |
| C/C(=N\C(=S)/N=C(\C)c1c(O)c2ccccc2oc1=O)c1c(O)c2ccccc2oc1=O | – | 48 h | 3.9 mg/L |
| N=c1sc(C(=O)c2ccc(Nc3cnccn3)cc2)nn1-c1ccccc1 | ATCC10231 | – | 100 mg/L |
| C/C(=N\C(=O)/N=C(\C)c1c(O)c2ccccc2oc1=O)c1c(O)c2ccccc2oc1=O | – | 48 h | 31.2 mg/L |
| CCCCCCCCCCCC(=O)ON=C1C=CC(=C(C#N)c2ccccc2)C=C1 | ATCC10231 | 48 h | 512 mg/L |
| C/C(=N\C(=N)/N=C(\C)c1c(O)c2ccccc2oc1=O)c1c(O)c2ccccc2oc1=O | – | 48 h | 31.2 mg/L |
| CC(=O)N1CCN(c2ccc(OCC3COC(Cn4ccnc4)(c4ccc(Cl)cc4Cl)O3)cc2)CC1 (stereo not shown) | ATCC10231 | 48 h | 8 mg/L |
| COc1ccc(N2N=C(C(C)=O)SC2=C(C#N)C(=O)c2ccc(Nc3cnccn3)cc2)cc1 | ATCC10231 | – | 25 mg/L |
| N#CC(=C1C=CC(=NOC(=O)OCc2ccccc2)C=C1)c1ccccc1 | ATCC10231 | 48 h | 256 mg/L |
| COc1ccc(N=Nc2c(N)nn3c(-c4ccc(Cl)cc4Cl)cc(-c4ccc(OCc5ccccc5)cc4)nc23)cc1 | ATCC10231 | – | 62.5 mg/L |
| COc1ccc(-n2nc(C(=O)c3ccc(Nc4cnccn4)cc3)sc2=N)cc1 | ATCC10231 | – | 50 mg/L |
| CC(=O)N1CCN(c2ccc(OCC3COC(Cn4ccnc4)(c4ccc(Cl)cc4Cl)O3)cc2)CC1 (stereo not shown) | ATCC10231 | – | 1.95 mg/L |
| C[C@@H]1[C@H](O)[C@@H](C)/C=C/C=C/C=C/C=C/C=C/C=C/C=C/[C@H](O[C@@H]2O[C@H](C)[C@@H](O)[C@H](N)[C@@H]2O)C[C@@H]2O[C@](O)(C[C@@H](O)C[C@@H](O)[C@H](O)CC[C@@H](O)C[C@@H](O)CC(=O)O[C@H]1C)C[C@H](O)[C@H]2C(=O)O | ATCC10231 | 48 h | 2 mg/L |
| CC(=O)C1=NN(c2ccc([N+](=O)[O-])cc2)C(=C(C#N)C(=O)c2ccc(Nc3cnccn3)cc2)S1 | ATCC10231 | – | 6.25 mg/L |
| C#CCON=C1C=CC(=C(C#N)c2ccccc2)C=C1 | ATCC10231 | 48 h | 32 mg/L |
| Cc1ccc(N=Nc2c(N)nn3c(-c4ccc(Cl)cc4Cl)cc(-c4ccc(OCc5ccccc5)cc4)nc23)cc1 | ATCC10231 | – | 31.3 mg/L |
| C[C@@H]1[C@H](O)[C@@H](C)/C=C/C=C/C=C/C=C/C=C/C=C/C=C/[C@H](O[C@@H]2O[C@H](C)[C@@H](O)[C@H](N)[C@@H]2O)C[C@@H]2O[C@](O)(C[C@@H](O)C[C@@H](O)[C@H](O)CC[C@@H](O)C[C@@H](O)CC(=O)O[C@H]1C)C[C@H](O)[C@H]2C(=O)O | 17546 | 48 h | < 0.25 µM |
| OC(Cn1cncn1)(Cn1cncn1)c1ccc(F)cc1F | 1 | 24 h | 128 mg/L |
| C[C@@H]1[C@H](O)[C@@H](C)/C=C/C=C/C=C/C=C/C=C/C=C/C=C/[C@H](O[C@@H]2O[C@H](C)[C@@H](O)[C@H](N)[C@@H]2O)C[C@@H]2O[C@](O)(C[C@@H](O)C[C@@H](O)[C@H](O)CC[C@@H](O)C[C@@H](O)CC(=O)O[C@H]1C)C[C@H](O)[C@H]2C(=O)O | ATCC90028 | 48 h | 0.5 mg/L |
| CC(=O)C1=NN(c2ccccc2)C(=C(C#N)C(=O)c2ccc(Nc3cnccn3)cc2)S1 | ATCC10231 | – | 100 mg/L |
| C/C(=N\N=C(/C)c1c(O)c2ccccc2oc1=O)c1c(O)c2ccccc2oc1=O | – | 48 h | 125 mg/L |
| OC(Cn1cncn1)(Cn1cncn1)c1ccc(F)cc1F | SP3903 | 48 h | 4 µM |
